Data on 1 molecule can be found in ChEMBL document CHEMBL4130623, “Discovery of Highly Potent Pinanamine-Based Inhibitors against Amantadine- and Oseltamivir-Resistant Influenza A Viruses” (J Med Chem, 2018).

pEC50, pIC50: −log10 of the molar value. Active and inactive are the calls of the source.

Data set [1] has as its system Influenza A virus. As to the kind of experiment: Antiviral activity against Influenza A virus (A/Guangzhou/GIRD/07/2009 (H1N1)) infected in MDCK cells assessed as reduction in virus-induced cytopathic effect after 48 hrs by microscopic analysis. It is filed as functional, organism-based. The gist of the method:
(§1)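 MDCK monolayers (5×10^4 cells/well, grown 24 h) were rinsed twice, infected with 100 TCID50 virus for 2 h at 37 °C in 5% CO2, and the inoculum was removed. Two-fold serial compound dilutions in DMEM with 1.5 µg/mL trypsin were added and incubated 48 h at 34 °C. CPE percentage was scored by microscope and EC50 fitted by non-linear regression.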

The test system of data set [2] is Influenza A virus. In words: Antiviral activity against Influenza A virus (A/HK/68) by CCK-8 reagent based assay. It is filed as functional, organism-based.
Data set [3] addresses Hemagglutinin (Influenza A virus (A/Puerto Rico/8/1934(H1N1))) (UniProt P03452). As to the kind of experiment: Inhibition of Influenza A virus A/PR/8/34 HA1 domain assessed as reduction in virus-induced aggregation of chicken erythrocytes at 0.75 to 1500 uM incubated for 1 hr with virus followed by transfer of compound-virus preparation to chicken erythrocytes solution measured after 40 mins. The gist of the method:
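Two-fold serial compound dilutions in PBS were mixed with an equal volume of virus and incubated 1 h. The mixture was added to an equal volume of fresh 0.5% chicken red blood cells in Alsever's solution. After 40 min at room temperature, erythrocyte aggregation was read visually.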

The subject of data set [4] is Influenza A virus. As to the kind of experiment: Antiviral activity against Influenza A virus (A/WSN/33) by CCK-8 reagent based assay. It is filed as functional, organism-based. Conditions: A/WSN/1933(H1N1).
In data set [5] the target is Hemagglutinin (Influenza A virus (A/Puerto Rico/8/1934(H1N1))) (UniProt P03452). In words: Inhibition of Influenza A virus A/PR/8/34 HA2-mediated hemolysis preincubated with virus for 30 mins followed by chicken red blood cells addition measured after 30 mins by spectrophotometric analysis. The gist of the method: (§2)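 Virus (100 µL) was incubated with two-fold serial compound dilutions in PBS for 30 min at 37 °C. An equal volume of chicken red blood cells in citric acid-sodium citrate (pH 5.0) was added and incubated 30 min at 37 °C, then centrifuged at 400 × g. Supernatant absorbance was read at 540 nm, with mock-infected background subtracted. IC50 is the concentration giving 50% hemolysis inhibition. Two independent experiments were run.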

In data set [6] the test system is Influenza A virus. As to the kind of experiment: Antiviral activity against Influenza A virus (A/California/07/2009(H1N1)) infected in human A549 cells assessed as reduction in plaque area after 3 days post infection by crystal violet-staining based assay. It is filed as functional, organism-based. To be noted: A549, 72 h. In outline:
(§3)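 A549 monolayers were infected at 0.01 MOI for 1 h at 37 °C, then washed twice with PBS. Cells were overlaid with 1% agar DMEM containing compound, 2 µg/mL trypsin and 0.3% BSA. Two to three days post-infection, monolayers were fixed and stained with 0.1% crystal violet.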

The subject of a further data set is H3N2 subtype. In words: Antiviral activity against Influenza A virus (A/Aichi/2/68 (H3N2)) infected in MDCK cells assessed as reduction in virus-induced cytopathic effect after 48 hrs by microscopic analysis. It is filed as functional, organism-based. Conditions: A/Aichi/2/1968(H3N2). In outline:
as §1
In general terms: Cytopathic effects are the visible damage that an infection or toxin causes in cultured cells.

Data set [7] deals with Influenza A virus. In words: Antiviral activity against Influenza A virus (A/duck/Guangdong/1/1996 (H7N3)) infected in MDCK cells assessed as reduction in virus-induced cytopathic effect after 48 hrs by microscopic analysis. It is filed as functional, organism-based. In outline:
as §1

In data set [8] the test system is Influenza A virus. In words: Antiviral activity against Influenza A virus (A/WSN/33 (H1N1)) infected in MDCK cells assessed as reduction in virus-induced cytopathic effect after 48 hrs by microscopic analysis. Format: functional, organism-based. Conditions: A/WSN/1933(H1N1). In outline: as §1
Data set [9] deals with Influenza A virus. As to the kind of experiment: Antiviral activity against Influenza A virus (A/duck/HK/Y280/97 (H9N2)) infected in MDCK cells assessed as reduction in virus-induced cytopathic effect after 48 hrs by microscopic analysis. Format: functional, organism-based. In outline: as §1
Data set [10] addresses Hemagglutinin (Influenza A virus (strain A/Aichi/2/1968 H3N2)) (UniProt P03437). In words: (§4) Inhibition of Influenza A virus A/Aichi/2/68 (H3N2) HA2-mediated hemolysis preincubated with virus for 30 mins followed by chicken red blood cells addition measured after 30 mins by spectrophotometric analysis. Conditions: Influenza A virus (A/Aichi/2/1968(H3N2)). In outline: as §2

For the next data set, the target named is Hemagglutinin (Influenza A virus (strain A/Aichi/2/1968 H3N2), UniProt P03437). The data set is described as §4. Set-up: species or system Influenza A virus (A/Aichi/2/1968(H3N2)). In outline:
as §2

Data set [11] has as its system Influenza A virus. In words: Antiviral activity against Influenza A virus (A/HK/68(H3N2)) infected in MDCK cells assessed as reduction in virus-induced cytopathic effect after 48 hrs by microscopic analysis. Format: functional, organism-based. In outline:
as §1

For data set [12], the system named is Influenza A virus. As to the kind of experiment: Antiviral activity against Influenza A virus (A/PR/8/34 (H1N1)) infected in MDCK cells assessed as inhibition of virus yield dosed at -1 to 2 hrs post infection and measured after 24 hrs. Format: functional, organism-based. To be noted: A/Puerto Rico/8/1934(H1N1). In outline:
(§5)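 Confluent MDCK cells were infected with 100 TCID50 virus and adsorbed 1 h at 4 °C (adsorption defined as -1 h), then washed. Compound at 10 µM was present only during the stated interval, then washed out with PBS. Cells were kept in medium with 1.5 µg/mL TPCK-trypsin at 37 °C. After 24 h, plates were freeze-thawed and supernatant yield was titrated by TCID50.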

Data set [13] has as its system Influenza A virus. In words: Antiviral activity against Influenza A virus (A/PR/8/34 (H1N1)) infected in MDCK cells assessed as inhibition of virus yield dosed at 0 to 2 hrs post infection and measured after 24 hrs. Format: functional, organism-based. Conditions: A/Puerto Rico/8/1934(H1N1). In outline:
as §5

The subject of data set [14] is Influenza A virus. As to the kind of experiment: Antiviral activity against Influenza A virus (A/Texas/04/2009(H1N1)) infected in human A549 cells assessed as reduction in plaque area after 3 days post infection by crystal violet-staining based assay. It is filed as functional, organism-based. Conditions: A549, 72 h. In outline: as §3
In data set [15] the test system is Influenza A virus. As to the kind of experiment: Antiviral activity against Influenza A virus (A/PR/8/34 (H1N1)) infected in MDCK cells assessed as reduction in virus-induced cytopathic effect after 48 hrs by microscopic analysis. It is filed as functional, organism-based. Conditions: A/Puerto Rico/8/1934(H1N1). In outline:
as §1

The nature of data set [16]: Cytotoxicity against MDCK cells assessed as change in cell morphology after 48 hrs by microscopic analysis. Format: cell-based, Canis lupus familiaris. To be noted: dog. In outline:
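MDCK monolayers (5×10^4 cells/well, 24 h) were rinsed twice with PBS and exposed to two-fold serial compound dilutions in DMEM for 48 h. Wells were examined by microscope. The concentration giving minimal change in cell morphology was taken as the minimum cytotoxic concentration (MCC).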

Hemagglutinin (Influenza A virus (A/Puerto Rico/8/1934(H1N1))), sequence (P03452 whole entry, the tested form may be a part): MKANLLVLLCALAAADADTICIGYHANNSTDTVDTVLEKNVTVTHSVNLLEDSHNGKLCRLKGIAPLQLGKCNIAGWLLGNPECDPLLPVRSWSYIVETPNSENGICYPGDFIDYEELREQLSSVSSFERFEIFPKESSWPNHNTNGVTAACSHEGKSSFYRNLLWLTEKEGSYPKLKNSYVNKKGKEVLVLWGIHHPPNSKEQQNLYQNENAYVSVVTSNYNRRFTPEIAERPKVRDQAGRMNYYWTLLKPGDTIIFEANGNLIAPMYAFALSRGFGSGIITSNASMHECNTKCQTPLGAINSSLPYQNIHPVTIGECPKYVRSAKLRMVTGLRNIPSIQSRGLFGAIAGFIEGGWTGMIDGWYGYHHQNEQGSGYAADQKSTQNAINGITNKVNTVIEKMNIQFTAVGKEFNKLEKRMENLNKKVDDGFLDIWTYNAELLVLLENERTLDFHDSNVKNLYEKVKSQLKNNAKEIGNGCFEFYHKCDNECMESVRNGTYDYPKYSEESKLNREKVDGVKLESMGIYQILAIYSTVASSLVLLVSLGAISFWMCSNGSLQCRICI

As to `C[C@@H]1C2CC(C[C@H]1NCc1sccc1C1CC1)C2(C)C` (single isomer, unassigned), the negative logarithm of the EC50 (pEC50) with Influenza A virus [1] was 6.52; with Influenza A virus [6], 6.47; in the data set with H3N2 subtype it was 5.34; with Influenza A virus [7], 5.34; with Influenza A virus [8] it was 5.83; in the data set with Influenza A virus [9], 5.17. Also, the negative logarithm of the EC50 (pEC50) in the data set with Influenza A virus [11] was 5.27; with Influenza A virus [14] it was 7.00; in the data set on Influenza A virus [15], 5.65. Besides, the result with Influenza A virus [2] and in the data set on Influenza A virus [4] was Active. In data set [3], the inhibition result was “inactive”. Further, the inhibition entry in data set [5] and in data set [10] was “Dose-dependent effect” each time. Besides, at Hemagglutinin, the pIC50 is 5.91. Moreover, the inhibition entry in the data set on Influenza A virus [12] and with Influenza A virus [13] was “Active” each time. The MCC at 48 h in [16] is 25 µM.

One may read the pEC50 as the negative decadic logarithm of the EC50, by convention in mol/L. As usually defined, the pIC50 is the IC50 on a negative log10 scale, so that one unit is a factor of ten. A higher pIC50 goes with a low IC50.
